# In ChEMBL document CHEMBL1926535, “Novel pyridopyrazine and pyrimidothiazine derivatives as FtsZ inhibitors” (Bioorg Med Chem, 2011):
# pIC50: −log10 of the molar value.
# What was measured:
# [1] = tested on: Mycobacterium tuberculosis; experiment: Antituberculosis activity against Mycobacterium tuberculosis H37Ra ATCC 25177 after 6 days using alamar blue dye by broth microdilution assay; type: functional; conditions: H37Ra ATCC 25177, 144 h
# How it was run: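 Strain H37Ra in a colorimetric Alamar blue broth microdilution assay using duplicate two-fold serial dilutions of drug.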
# [2] = tested on: Mycobacterium tuberculosis; experiment: Antituberculosis activity against Mycobacterium tuberculosis H37Rv ATCC 27294 after 7 days using alamar blue assay; type: functional; conditions: 168 h
# How it was run: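 Strain H37Rv growth measured over a 10-point dose-response curve. IC90, the concentration inhibiting bacterial growth by 90%, is extrapolated from the curve.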
# Vero = experiment: Cytotoxicity against african green monkey Vero cells after 72 hrs by celltiter-glo assay; type: cell-based; conditions: chlorocebus sabaeus
# How it was run: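 Vero cells grown in culture with compound across a 10-point dose-response curve. CC50 is extrapolated as the concentration that inhibits cell growth by 50%. Each compound was assayed at least three times.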
# [3] = target: T1, Cell division protein FtsZ (Mycobacterium tuberculosis, UniProt P9WN95); experiment: Inhibition of Mycobacterium tuberculosis FtsZ polymerization expressed in Escherichia coli by light scattering assay
# T1 sequence (P9WN95 whole entry): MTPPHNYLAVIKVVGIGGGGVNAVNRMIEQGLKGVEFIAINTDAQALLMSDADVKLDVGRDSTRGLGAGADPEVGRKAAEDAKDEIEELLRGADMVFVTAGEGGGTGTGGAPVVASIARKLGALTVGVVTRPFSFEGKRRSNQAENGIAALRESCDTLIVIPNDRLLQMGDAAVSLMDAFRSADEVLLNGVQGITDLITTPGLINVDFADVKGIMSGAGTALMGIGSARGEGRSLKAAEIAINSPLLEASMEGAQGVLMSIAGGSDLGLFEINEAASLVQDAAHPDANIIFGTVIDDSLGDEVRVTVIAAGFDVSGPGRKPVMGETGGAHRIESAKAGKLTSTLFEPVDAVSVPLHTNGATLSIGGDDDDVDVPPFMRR
# How it was run: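 Mtb FtsZ polymerization assay with each compound run at least three times. IC50 is the concentration that inhibits polymerization by 50%, reported as mean ± standard deviation.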
# [4] = Inhibition of purified bovine tubulin polymerization by light scattering assay; set-up: species or system Bos taurus
# How it was run: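 Tubulin polymerization assay. IC50 is the concentration that inhibits polymerization by 50%. Each compound was analyzed at least three times, reported as mean ± standard deviation.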
# [5] = tested on: Mycobacterium tuberculosis; experiment: Antitubercular activity against Mycobacterium tuberculosis infected in interferon-gamma-gene-disrupted C57BL/6 mouse model assessed as reduction in bacterial load in lung at 10 mg/kg, po administered daily measured after 9 days; type: functional
# How it was run: (§1)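 Interferon-γ gene-disrupted C57BL/6 (GKO) mice infected with M. tuberculosis. Compound given at 10 mg/kg in 0.5% methyl cellulose by daily gavage for 9 days. Read-out is the reduction in bacterial load (Log10 CFU) in lungs or spleen versus untreated controls, with significance judged by P value (0.05 threshold).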
# [6] = tested on: Mycobacterium tuberculosis; experiment: Antitubercular activity against Mycobacterium tuberculosis infected in interferon-gamma-gene-disrupted C57BL/6 mouse model assessed as reduction in bacterial load in spleen at 10 mg/kg, po administered daily measured after 9 days; type: functional; how it was run: as §1
# Bos taurus = species: Bos taurus; experiment: Inhibition of purified bovine tubulin polymerization at 100 uM by light scattering assay
# [7] = target: T2, Cell division protein FtsZ (Mycobacterium tuberculosis) (UniProt P9WN95); experiment: Inhibition of Mycobacterium tuberculosis FtsZ polymerization expressed in Escherichia coli at 100 uM by light scattering assay
# T2 sequence (whole entry): T1 sequence (P9WN95 whole entry)
# Mus musculus [8] = experiment: Toxicity in C57BL/6 mouse model assessed as lethality at 300 mg/kg administered via gavage; type: organism-based; set-up: dose 300 mg/kg; conditions: in vivo, po
# How it was run: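 Acute maximum tolerated dose study in C57BL/6 mice. Escalating doses up to 300 mg/kg were given daily for 3 days by gavage in 0.5% methyl cellulose, and doses were scaled back if mortality or adverse effects appeared.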
# Mus musculus [9] = experiment: Toxicity in C57BL/6 mouse model assessed as adverse event at 100 mg/kg administered via gavage; type: organism-based; set-up: dose 100 mg/kg; conditions: in vivo, po
# How it was run: (§2)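 Acute maximum tolerated dose study in C57BL/6 mice. Escalating oral gavage doses up to 300 mg/kg were given daily for 3 days, formulated in 0.5% methyl cellulose. Dosage was scaled back if mortality or adverse effects were observed.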
# Mus musculus [10] = experiment: Toxicity in C57BL/6 mouse model assessed as adverse event at 30 mg/kg administered via gavage; type: organism-based; set-up: dose 30 mg/kg; conditions: in vivo, po; how it was run: as §2
# [11] = tested on: Mycobacterium tuberculosis; experiment: Antitubercular activity against Mycobacterium tuberculosis infected in interferon-gamma-gene-disrupted C57BL/6 mouse model assessed as reduction in bacterial load in lung at 10 mg/kg, po administered daily; type: functional; how it was run: as §1
# [12] = tested on: Mycobacterium tuberculosis; experiment: Antitubercular activity against Mycobacterium tuberculosis infected in interferon-gamma-gene-disrupted C57BL/6 mouse model assessed as reduction in bacterial load in spleen at 10 mg/kg, po administered daily; type: functional; how it was run: as §1
Structure (SMILES),MIC [1] [µM],IC90 [2] [µM],CC50 (Vero) [µM],pIC50 [3],pIC50 [4],log10cfu [5],log10cfu [6],inhibition (Bos taurus) [%],inhibition [7] [%],Activity (Mus musculus [8]),Activity (Mus musculus [9]),Activity (Mus musculus [10]),log10cfu [11],log10cfu [12]
CCOC(=O)Nc1cc(NC(C)CCCN(CC)CC)c2nc(-c3cccs3)c(-c3cccs3)nc2n1 (stereo not given),0.43,< 0.19,> 40,4.46,< 4.00,0.51,0.58,,,,,,,
CCOC(=O)Nc1cc(NCCN(CC)CC)c2nc(-c3cccs3)c(-c3cccs3)nc2n1,≤ 7.9,0.92,6.3,4.68,< 4.00,,,,,,,,,
CCOC(=O)Nc1cc(NC(C)CCCN(CC)CC)c2nc(-c3ccccn3)c(-c3ccccn3)nc2n1 (stereo not given),54,> 100,> 40,4.34,< 4.00,,,,,,,,,
CCN(CC)CCCC(C)Nc1cc(N)nc2nc(-c3ccco3)c(-c3ccco3)nc12 (stereo not given),150,> 100,14,4.73,< 4.00,,,,,,,,,
CCOC(=O)Nc1nc(NCCCCN(CC)CC)c2c(n1)SC(c1ccccc1)C(c1ccccc1)=N2 (stereo not given),52,18,> 40,4.34,4.16,,,,,,,,,
CCOC(=O)Nc1cc(NCCCCN(CC)CC)c2nc(-c3ccccc3)c(-c3ccccc3)nc2n1,0.24,< 0.19,1.8,4.28,,,,40,,,,,,
CCN(CC)CCCC(C)Nc1cc(N)nc2nc(-c3cccs3)c(-c3cccs3)nc12 (stereo not given),17,4.1,5.9,4.53,< 4.00,,,,,,,,,
CCOC(=O)Nc1cc(NCCCCN(CC)CC)c2nc(-c3ccco3)c(-c3ccco3)nc2n1,3.6,> 100,> 40,4.79,4.39,,,,,,,,,
CCOC(=O)Nc1cc(NC(C)CCCN(CC)CC)c2nc(-c3ccco3)c(-c3ccco3)nc2n1 (stereo not given),3.6,7,> 40,4.57,< 4.00,,,,,,,,,
CCOC(=O)Nc1cc(NCCCCN(CC)CC)c2nc(-c3cccs3)c(-c3cccs3)nc2n1,0.23,> 100,> 40,,< 4.00,,,,64,,,,,
CCOC(=O)Nc1cc(NCCN(CC)CC)c2nc(-c3ccco3)c(-c3ccco3)nc2n1,8.7,> 100,5.5,4.46,< 4.00,,,,,,,,,
CCOC(=O)Nc1cc(NC(C)CCCN(CC)CC)c2nc(CC)c(CC)nc2n1 (stereo not given),> 290,> 50,> 40,< 4.00,< 4.00,,,,,,,,,
CCOC(=O)Nc1nc(NC(C)CCCN(CC)CC)c2c(n1)SC(c1ccccc1)C(c1ccccc1)=N2 (stereo not given),49,21.7,> 40,4.34,< 4.00,,,,,,,,,
CCOC(=O)Nc1cc(NCCN(CC)CC)c2nc(-c3ccccc3)c(-c3ccccc3)nc2n1,1.7,0.38,2.7,,< 4.00,,,,59,,,,,
CCOC(=O)Nc1cc(NCCN(C)C)c2nc(-c3cccs3)c(-c3cccs3)nc2n1,1.1,< 0.19,1.6,4.56,< 4.00,,,,,,,,,
CCOC(=O)Nc1cc(NCCN(C)C)c2nc(-c3ccco3)c(-c3ccco3)nc2n1,≤ 7,29,37,4.47,< 4.00,,,,,,,,,
CCOC(=O)Nc1cc(NC(C)CCCN(CC)CC)c2nc(-c3ccccc3)c(-c3ccccc3)nc2n1 (stereo not given),0.47,< 0.19,,4.47,< 4.00,,,,,Toxic,Toxic,Toxic,0.86,0.5
CCOC(=O)Nc1cc(NCCN(C)C)c2nc(-c3ccccc3)c(-c3ccccc3)nc2n1,≤ 7.6,< 0.19,0.7,4.26,< 4.00,,,,,,,,,
CCOC(=O)Nc1nc(NC(C)CCCN(CC)CC)c2nc(-c3ccccc3)c(-c3ccccc3)nc2n1 (stereo not given),3.8,1.9,,4.42,,,,24,,,,,,
CCOC(=O)Nc1cc(NC(C)CCCN(CC)CC)c2nc(C)c(C)nc2n1 (stereo not given),> 290,> 100,> 40,< 4.00,< 4.00,,,,,,,,,
